Experimental data published in ChEMBL document CHEMBL2169813, “Cell death triggered by synthetic flavonoids in human leukemia cells is amplified by the inhibition of extracellular signal-regulated kinase signaling” (Eur J Med Chem, 2012).
Activity calls are given as the source filed them. No cut-off for these calls is given here.

How the values were obtained:
HL-60 [1] = experiment: Induction of apoptosis in human HL60 cells assessed as hypodiploid cells level incubated for 24 hrs in presence of 2 uM p38MAPK inhibitor SB203580 by flow cytometry; format: functional, cell-based
Method in brief: (§1)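 HL-60 cells preincubated 1 h with PD98059 (10 µM), SP600125 (10 µM) or SB203580 (2 µM), then treated with compound. Hypodiploid (apoptotic) cells quantified by flow cytometry of propidium iodide-stained nuclei. Three independent experiments, each in triplicate.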

HL-60 [2] = experiment: Induction of apoptosis in human HL60 cells assessed as hypodiploid cells level incubated for 24 hrs in presence of 10 uM JNK/SAPK inhibitor SP600125 by flow cytometry; format: functional, cell-based; method in brief: as §1
[3] = target: T1, Mitogen-activated protein kinase; ERK1/ERK2 (Homo sapiens) (UniProt P27361+P28482); experiment: Induction of ERK1/2 phosphorylation in human HL60 cells after 30 mins in presence of 10 uM MEK1/2 inhibitor PD98059 by Western blotting; format: cell-based; settings: HL-60
Method in brief: (§2)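 HL-60 cells (1 × 10⁶/mL) treated with compound (10–30 µM) for various times. Where used, PD98059 (10 µM) was added 1 h beforehand. Lysates run on 10% SDS-PAGE and immunoblotted for phosphorylated ERK 1/2, JNK/SAPK or p38MAPK. Blots stripped and reprobed for the total kinase as loading control.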

HL-60 [4] = experiment: Increase in apoptosis in human HL60 cells assessed as hypodiploid cells level incubated for 24 hrs in presence of 10 uM MEK1/2 inhibitor PD98059 by flow cytometry (reference value: 15%); format: functional; method in brief: as §1
[5] = target: T2, c-Jun N-terminal kinase, JNK (Homo sapiens) (UniProt P45983+P53779+P45984); experiment: Induction of JNK/SAPK phosphorylation in human HL60 cells after 6 hrs by Western blotting; format: cell-based; settings: HL-60; method in brief: as §2
[6] = target: T1, Mitogen-activated protein kinase; ERK1/ERK2 (Homo sapiens); experiment: Induction of ERK1/2 phosphorylation in human HL60 cells after 6 hrs by Western blotting; format: cell-based; settings: HL-60; method in brief: as §2
[7] = target: T3, MAP kinase p38 (Homo sapiens) (UniProt O15264+Q15759+Q16539+P53778); experiment: Induction of p38MAPK phosphorylation in human HL60 cells after 4 hrs by Western blotting; format: cell-based; settings: HL-60; method in brief: as §2
[8] = target: T3, MAP kinase p38 (Homo sapiens); experiment: Induction of p38MAPK phosphorylation in human HL60 cells after 30 mins by Western blotting; format: cell-based; settings: HL-60; method in brief: as §2
[9] = target: T2, c-Jun N-terminal kinase, JNK (Homo sapiens); experiment: Induction of JNK/SAPK phosphorylation in human HL60 cells after 30 mins by Western blotting; format: cell-based; settings: HL-60; method in brief: as §2
HL-60 [10] = experiment: Induction of apoptosis in human HL60 cells assessed as hypodiploid cells level at 30 uM incubated for 24 hrs in presence of caspase-9 inhibitor z-LEHD-fmk by flow cytometry; format: functional, cell-based
Method in brief: (§3)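 HL-60 cells given 30 µM compound for 24 h, alone or with z-VAD-fmk (100 µM), z-DEVD-fmk, z-IETD-fmk or z-LEHD-fmk (each 50 µM). Propidium iodide staining, hypodiploid cells quantified by flow cytometry. Three independent experiments, each in triplicate.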

HL-60 [11] = experiment: Induction of apoptosis in human HL60 cells assessed as hypodiploid cells level at 30 uM incubated for 24 hrs in presence of caspase-8 inhibitor z-IETD-fmk by flow cytometry; format: functional, cell-based; method in brief: as §3
HL-60 [12] = experiment: Induction of apoptosis in human HL60 cells assessed as hypodiploid cells level at 30 uM incubated for 24 hrs in presence of caspase-3 and -7 inhibitor z-DEVD-fmk by flow cytometry; format: functional, cell-based; method in brief: as §3
HL-60 [13] = experiment: Induction of apoptosis in human HL60 cells assessed as hypodiploid cells level at 30 uM incubated for 24 hrs in presence of caspase inhibitor z-VAD-fmk by flow cytometry; format: functional, cell-based; method in brief: as §3
HL-60 [14] = experiment: Induction of procaspase-7 processing in human HL60 cells at 30 uM incubated for 24 hrs by immunoblotting method; format: functional, cell-based
Method in brief: (§4)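 HL-60 cells (1 × 10⁶/mL) exposed to compound, harvested at 24 h. Lysed in Tris-HCl pH 7.4/Triton X-100 buffer with phosphatase and protease inhibitors, 15 min at 4 °C. Equal protein run on SDS-PAGE (7.5% PARP, 12.5% caspases) and immunoblotted on PVDF. β-Actin used as loading control.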

HL-60 [15] = experiment: Induction of procaspase-3 processing in human HL60 cells at 30 uM incubated for 24 hrs by immunoblotting method; format: functional, cell-based; method in brief: as §4
HL-60 [16] = experiment: Induction of procaspase-6 processing in human HL60 cells at 30 uM incubated for 24 hrs by immunoblotting method; format: functional, cell-based; method in brief: as §4
HL-60 [17] = experiment: Induction of Bid protein cleavage in human HL60 cells at 30 uM incubated for 24 hrs by Western blotting method; format: functional, cell-based; method in brief: as §4
HL-60 [18] = experiment: Induction of procaspase-9 cleavage in human HL60 cells at 30 uM incubated for 24 hrs by immunoblotting method; format: functional, cell-based; method in brief: as §4
HL-60 [19] = experiment: Induction of procaspase-8 hydrolysis in human HL60 cells at 30 uM incubated for 24 hrs by immunoblotting method; format: functional, cell-based; method in brief: as §4
HL-60 [20] = experiment: Induction of cytochrome-c release in human HL60 cells at 30 uM incubated for 24 hrs by immunoblotting method; format: functional, cell-based
Method in brief: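 HL-60 cells treated 24 h with 30 µM compound. Cytosolic extracts immunoblotted for cytochrome c released from mitochondria. β-Actin used as loading control.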

HL-60 [21] = experiment: Induction of caspase activation in human HL60 cells assessed as increase in PARP cleavage at 30 uM incubated for 24 hrs by immunoblotting method; format: functional, cell-based; method in brief: as §4
HL-60 [22] = experiment: Induction of p21'Cip1 protein expression in human HL60 cells at 30 uM incubated for 24 hrs by Western blotting method; format: functional, cell-based; method in brief: as §4
HL-60 [23] = experiment: Induction of cyclin D1 protein expression in human HL60 cells at 30 uM incubated for 24 hrs by Western blotting method; format: functional, cell-based; method in brief: as §4
HL-60 [24] = experiment: Cell cycle arrest in human HL60 cells assessed as accumulation at S phase at 30 uM incubated for 24 hrs by flow cytometry (reference value: 16.7 +/- 0.5%); format: functional
HL-60 [25] = experiment: Cell cycle arrest in human HL60 cells assessed as accumulation at G2/M phase at 30 uM incubated for 24 hrs by flow cytometry (reference value: 33.2 +/- 2.1%); format: functional
HL-60 [26] = experiment: Cell cycle arrest in human HL60 cells assessed as accumulation at G1 phase at 30 uM incubated for 24 hrs by flow cytometry (reference value: 48 +/- 1.6%); format: functional
HL-60 [27] = experiment: Cell cycle arrest in human HL60 cells assessed as accumulation at G2/M phase at 10 uM incubated for 24 hrs by flow cytometry (reference value: 33.2 +/- 2.1%); format: functional
HL-60 [28] = experiment: Cell cycle arrest in human HL60 cells assessed as accumulation at G1 phase at 10 uM incubated for 24 hrs by flow cytometry (reference value: 48 +/- 1.6%); format: functional
HL-60 [29] = experiment: Cell cycle arrest in human HL60 cells assessed as accumulation at S phase at 10 uM incubated for 24 hrs by flow cytometry (reference value: 16.7 +/- 0.5%); format: functional
HL-60 [30] = experiment: Cell cycle arrest in human HL60 cells assessed as accumulation at subG1 phase at 10 uM incubated for 24 hrs by flow cytometry (reference value: 2.3 +/- 0.5%); format: functional
HL-60 [31] = experiment: Induction of DNA fragmentation in human HL60 cells at 30 uM incubated for 24 hrs by agarose gel electrophoresis; format: functional, cell-based
Method in brief: (§5)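 HL-60 cells treated with the indicated concentrations. Genomic DNA extracted, run on agarose gel and visualised under UV after ethidium bromide staining, looking for internucleosomal fragmentation.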

HL-60 [32] = experiment: Induction of DNA fragmentation in human HL60 cells at 10 uM incubated for 24 hrs by agarose gel electrophoresis; format: functional, cell-based; method in brief: as §5
HL-60 [33] = experiment: Induction of apoptosis in human HL60 cells assessed as incidence of condensed and fragmented chromatin at 30 uM incubated for 24 hrs by fluorescent microscopy; format: functional, cell-based
PBMC = experiment: Induction of MLL gene cleavage in human proliferating PBMCs at 30 uM incubated for 16 hrs by inverse PCR method; format: functional, cell-based
Method in brief: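 Peripheral blood mononuclear cells exposed to 30 µM compound for 16 h. Genomic DNA digested with Xba I and circularised. Nested inverse PCR (MF1–MR1, then MF2–MR2). Wild-type MLL removed by Pvu II digestion before PCR to reveal rearrangement products.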

HL-60 [34] = experiment: Cytotoxicity against human HL60 cells assessed as cell viability after 48 hrs at 30 uM by MTT assay; format: functional; settings: HL-60, 48 h, read-out: Activity
Method in brief: (§6)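 HL-60 cells, quiescent (fresh) PBMC and phytohemagglutinin-activated healthy human PBMC cultured 48 h over a concentration range of compound. Proliferation measured. Means ± SE of two independent experiments, each in triplicate.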

HL-60 [35] = experiment: Cytotoxicity against human HL60 cells after 72 hrs by MTT assay; format: functional, cell-based; settings: HL-60, 72 h
Method in brief: (§7)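 MTT colorimetric assay on HL-60 and HL-60/MX1 cells (RPMI 1640, 10% heat-inactivated FBS), 72 h exposure, absorbance 570 nm. IC50 obtained graphically by curve fitting. Means ± S.E. of three independent experiments, each in triplicate.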

[36] = target: T1, Mitogen-activated protein kinase; ERK1/ERK2 (Homo sapiens); experiment: Induction of ERK1/2 phosphorylation in human HL60 cells after 30 mins by Western blotting; format: cell-based; settings: HL-60; method in brief: as §2
HL-60 [37] = experiment: Cell cycle arrest in human HL60 cells assessed as accumulation at subG1 phase at 30 uM incubated for 24 hrs by flow cytometry (reference value: 2.3 +/- 0.5%); format: functional
[38] = Cytotoxicity against human HL60/MX1 cells after 72 hrs by MTT assay; format: functional, cell-based; settings: HL60/MX1, 72 h; method in brief: as §7
[39] = Cytotoxicity against human proliferating PBMCs assessed as cell viability after 48 hrs at 30 uM by MTT assay; format: cell-based, PBMC; settings: read-out: Activity; method in brief: as §6
HL-60 [40] = experiment: Cytotoxicity against human HL60 cells at 100 uM after 72 hrs by MTT assay
HL-60 [41] = experiment: Induction of apoptosis in human HL60 cells assessed as changes in nuclear morphology at 30 uM incubated for 24 hrs by fluorescence microscopy (reference value: 4.9 +/- 1.0%)

T1 sequence (P27361 whole entry, looked up): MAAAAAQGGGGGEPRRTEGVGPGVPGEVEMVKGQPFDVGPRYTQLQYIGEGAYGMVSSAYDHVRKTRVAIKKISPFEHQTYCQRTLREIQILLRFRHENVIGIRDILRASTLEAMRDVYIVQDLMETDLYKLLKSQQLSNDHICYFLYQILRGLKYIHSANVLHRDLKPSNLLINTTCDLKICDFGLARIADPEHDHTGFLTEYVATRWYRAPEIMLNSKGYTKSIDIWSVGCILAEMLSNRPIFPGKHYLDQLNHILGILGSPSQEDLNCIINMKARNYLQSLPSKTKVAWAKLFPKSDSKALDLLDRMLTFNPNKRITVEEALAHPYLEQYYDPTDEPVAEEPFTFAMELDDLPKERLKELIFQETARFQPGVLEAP
T1 sequence (P28482 whole entry, looked up): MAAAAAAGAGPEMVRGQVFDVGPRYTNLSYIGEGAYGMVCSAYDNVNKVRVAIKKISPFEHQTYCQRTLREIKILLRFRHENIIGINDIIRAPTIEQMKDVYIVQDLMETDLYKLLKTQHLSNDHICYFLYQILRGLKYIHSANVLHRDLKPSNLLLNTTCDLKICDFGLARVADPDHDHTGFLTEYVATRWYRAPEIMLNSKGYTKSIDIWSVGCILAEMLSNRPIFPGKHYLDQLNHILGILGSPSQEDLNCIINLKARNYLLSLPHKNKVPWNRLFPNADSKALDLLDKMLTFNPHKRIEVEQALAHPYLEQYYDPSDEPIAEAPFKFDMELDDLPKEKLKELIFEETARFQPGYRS

COC(=O)c1c(C)c(C)cc2c(=O)cc(-c3ccccc3C)oc12
Activity (HL-60 [1]): Active | Activity (HL-60 [2]): Active | Activity [3]: inactive | Activity (HL-60 [4]): 25% | Activity [5]: Active | Activity [6]: Active | Activity [7]: inactive | Activity [8]: Active | Activity [9]: Active | Activity (HL-60 [10]): inactive | Activity (HL-60 [11]): inactive | Activity (HL-60 [12]): inactive | Activity (HL-60 [13]): inactive | Activity (HL-60 [14]): Active | Activity (HL-60 [15]): Active | Activity (HL-60 [16]): Active | Activity (HL-60 [17]): Active | Activity (HL-60 [18]): Active | Activity (HL-60 [19]): Active | Activity (HL-60 [20]): Active | Activity (HL-60 [21]): Active | Activity (HL-60 [22]): Active | Activity (HL-60 [23]): Active | Activity (HL-60 [24]): 7.6% | Activity (HL-60 [25]): 11.8% | Activity (HL-60 [26]): 48.1% | Activity (HL-60 [27]): 24.4% | Activity (HL-60 [28]): 53% | Activity (HL-60 [29]): 16.6% | Activity (HL-60 [30]): 5.5% | Activity (HL-60 [31]): Active | Activity (HL-60 [32]): Active | Activity (HL-60 [33]): Active | Activity (PBMC): Active | viability at 30 µM (HL-60 [34]): 25% | IC50 (HL-60 [35]): 10.1 µM | Activity [36]: Active | Activity (HL-60 [37]): 28.5% | IC50 [38]: 18.9 µM | viability at 48 h, 30 µM [39]: 75% | Activity (HL-60 [40]): Active | Activity (HL-60 [41]): 26.9%
